Experimental data taken from ChEMBL document CHEMBL3774374, “The Effect of Small Molecules on Sterol Homeostasis: Measuring 7-Dehydrocholesterol in Dhcr7-Deficient Neuro2a Cells and Human Fibroblasts” (J Med Chem, 2016).
The source made the active and inactive calls. The calls are words filed in the database; no cut-off is given here.

How the values were obtained:
[1] = target: T1, Delta(24)-sterol reductase (Mus musculus) (UniProt Q8VCH6); experiment: Inhibition of DR24 in Dhcr7-deficient mouse Neuro2a cells assessed as decrease in 7-DHC levels at 20 nM after 24 hrs by LC-MS analysis; assay type: cell-based
T1 sequence (whole entry): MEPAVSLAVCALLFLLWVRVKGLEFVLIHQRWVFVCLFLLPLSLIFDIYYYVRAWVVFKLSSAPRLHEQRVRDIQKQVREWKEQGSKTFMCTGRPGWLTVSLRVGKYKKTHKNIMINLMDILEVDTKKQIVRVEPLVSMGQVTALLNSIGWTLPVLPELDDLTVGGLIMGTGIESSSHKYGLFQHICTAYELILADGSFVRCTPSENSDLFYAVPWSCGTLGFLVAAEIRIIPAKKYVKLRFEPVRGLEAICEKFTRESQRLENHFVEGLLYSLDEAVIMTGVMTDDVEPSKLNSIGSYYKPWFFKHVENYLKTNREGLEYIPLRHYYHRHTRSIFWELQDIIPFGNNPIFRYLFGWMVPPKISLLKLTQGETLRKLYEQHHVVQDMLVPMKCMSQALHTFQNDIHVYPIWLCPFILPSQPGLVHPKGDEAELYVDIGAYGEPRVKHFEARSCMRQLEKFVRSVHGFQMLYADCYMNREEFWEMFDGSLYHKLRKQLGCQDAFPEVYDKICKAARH
Outline: (§1)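 384-well screen: Dhcr7-deficient Neuro2a cells (13000/well, 0.5% FBS) with compound at 20 or 200 nM (five wells each), 24 h at 37 °C. Cells counted after Hoechst imaging, then methanol lysis with d7-7-DHC standard, PTAD derivatization 20 min at RT, UPLC-MS SRM (7-DHC 560→365). Read-out is pg 7-DHC per cell.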

[2] = target: T2, 3-beta-hydroxysteroid-Delta(8),Delta(7)-isomerase (Mus musculus) (UniProt P70245); experiment: Inhibition of delta 8-7 isomerase in Dhcr7-deficient mouse Neuro2a cells assessed as increase in zymosterol levels at 1 uM by LC-MS/GC-MS analysis; assay type: cell-based
T2 sequence (whole entry): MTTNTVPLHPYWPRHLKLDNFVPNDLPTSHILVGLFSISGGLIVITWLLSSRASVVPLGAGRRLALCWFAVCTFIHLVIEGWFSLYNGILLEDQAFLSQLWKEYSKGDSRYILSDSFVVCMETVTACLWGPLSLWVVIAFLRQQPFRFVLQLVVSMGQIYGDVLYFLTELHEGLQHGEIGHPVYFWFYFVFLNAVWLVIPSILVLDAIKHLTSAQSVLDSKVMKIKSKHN
Outline: (§2)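 Follow-up (verification) assay in 96-well plates, run as the 384-well screen, in triplicate, at varying compound concentrations. Cells counted by Hoechst imaging, washed with PBS, then lysed in MeOH with BHT/TPP and isotope standards (d7-Chol, d7-7-DHC, 13C3-Des, 13C3-Lan). Sterols derivatised with PTAD for 20 min at RT and quantified by C18 UPLC-MS (SRM). Remaining sample silylated with BSTFA and run on GC-MS, quantified against d7-Chol.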

[3] = target: T2, 3-beta-hydroxysteroid-Delta(8),Delta(7)-isomerase (Mus musculus); experiment: Inhibition of delta 8-7 isomerase in Dhcr7-deficient mouse Neuro2a cells assessed as increase in zymostenol levels at 1 uM by LC-MS/GC-MS analysis; assay type: cell-based; outline: as §2
[4] = target: T1, Delta(24)-sterol reductase (Mus musculus); experiment: Inhibition of DR24 in mouse Neuro2a cells assessed as decrease in 7-DHC levels at 1 uM by LC-MS/GC-MS analysis; assay type: cell-based
Outline: (§3)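 Control Neuro2a cells (10000/well, 0.5% FBS) on compound, 24 h. Hoechst cell count, then methanol lysis with labelled standards (d7-7-DHC, 13C3-desmosterol, 13C3-lanosterol), PTAD derivatization 20 min at RT, UPLC-MS SRM. GC-MS of silylated extract for further sterols.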

[5] = target: T2, 3-beta-hydroxysteroid-Delta(8),Delta(7)-isomerase (Mus musculus); experiment: Inhibition of delta 8-7 isomerase in Dhcr7-deficient mouse Neuro2a cells assessed as decrease in 7-DHC levels at 200 nM after 24 hrs by LC-MS analysis; assay type: cell-based
Outline: (§4)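 384-well screen: Dhcr7-deficient Neuro2a cells (13000/well) dispensed in 0.5% FBS medium onto predeposited compound (five wells each at 20 and 200 nM) and incubated 24 h at 37 °C. Nuclei Hoechst-stained and counted by automated imaging. Cells lysed in MeOH with deuterated and 13C standards, then derivatised with PTAD for 20 min at RT. 7-DHC measured by isocratic UPLC-MS (SRM) and expressed as pg per cell; DMSO wells served as controls.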

[6] = Cytotoxicity against human SLOS fibroblasts at 5 uM after 5 days by Cell Titer assay; assay type: cell-based; conditions: fibroblast, 120 h
[7] = target: 3-beta-hydroxysteroid-Delta(8),Delta(7)-isomerase (Homo sapiens) (UniProt Q15125); experiment: Inhibition of delta 8-7 isomerase in human SLOS fibroblasts assessed as decrease in 7-DHC levels at 10 nM after 5 days by LC-MS/GC-MS analysis
Sequence of 3-beta-hydroxysteroid-Delta(8),Delta(7)-isomerase (Homo sapiens) (Q15125 whole entry): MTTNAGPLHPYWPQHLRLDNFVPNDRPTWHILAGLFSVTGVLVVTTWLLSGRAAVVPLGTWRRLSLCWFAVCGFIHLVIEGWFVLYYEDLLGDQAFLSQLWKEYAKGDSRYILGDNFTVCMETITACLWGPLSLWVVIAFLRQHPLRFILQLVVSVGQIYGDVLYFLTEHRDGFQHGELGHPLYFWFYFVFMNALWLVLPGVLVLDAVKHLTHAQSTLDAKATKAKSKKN
Outline: (§5)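 SLOS patient skin fibroblasts (passage 8–20) grown in 96-well plates in delipidated serum with compound for 5 days; three different SLOS lines. Sterols quantified by PTAD-derivatized UPLC-MS plus GC-MS; 7-DHC expressed as percentage of untreated cells.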

[8] = target: T1, Delta(24)-sterol reductase (Mus musculus); experiment: Inhibition of DR24 in Dhcr7-deficient mouse Neuro2a cells assessed as decrease in 7-DHC levels at 200 nM after 24 hrs by LC-MS analysis; assay type: cell-based; outline: as §1
[9] = target: T2, 3-beta-hydroxysteroid-Delta(8),Delta(7)-isomerase (Mus musculus); experiment: Inhibition of delta 8-7 isomerase in Dhcr7-deficient mouse Neuro2a cells assessed as decrease in 7-DHC levels at 1 uM by LC-MS/GC-MS analysis; assay type: cell-based
Outline: (§6)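 Dhcr7-deficient Neuro2a cells (13000/well, 0.5% FBS medium) on predeposited compound, 24 h at 37 °C. Hoechst-stained and imaged to count cells. Lysed in methanol containing isotope-labelled sterol standards, derivatized with PTAD 20 min at RT, then isocratic C18 UPLC-MS/SRM. Remaining extract silylated with BSTFA for GC-MS, quantified against d7-cholesterol. Follow-up runs in triplicate.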

Fibroblast = experiment: Decrease in cholesterol levels in human SLOS fibroblasts at 10 nM after 5 days by LC-MS/GC-MS analysis; assay type: functional, cell-based; outline: as §5
[10] = target: T3, Delta(24)-sterol reductase (Homo sapiens) (UniProt Q15392); experiment: Inhibition of DR24 in human SLOS fibroblasts assessed as decrease in 7-DHC levels at 10 nM after 5 days by LC-MS/GC-MS analysis; outline: as §5
T3 sequence (whole entry): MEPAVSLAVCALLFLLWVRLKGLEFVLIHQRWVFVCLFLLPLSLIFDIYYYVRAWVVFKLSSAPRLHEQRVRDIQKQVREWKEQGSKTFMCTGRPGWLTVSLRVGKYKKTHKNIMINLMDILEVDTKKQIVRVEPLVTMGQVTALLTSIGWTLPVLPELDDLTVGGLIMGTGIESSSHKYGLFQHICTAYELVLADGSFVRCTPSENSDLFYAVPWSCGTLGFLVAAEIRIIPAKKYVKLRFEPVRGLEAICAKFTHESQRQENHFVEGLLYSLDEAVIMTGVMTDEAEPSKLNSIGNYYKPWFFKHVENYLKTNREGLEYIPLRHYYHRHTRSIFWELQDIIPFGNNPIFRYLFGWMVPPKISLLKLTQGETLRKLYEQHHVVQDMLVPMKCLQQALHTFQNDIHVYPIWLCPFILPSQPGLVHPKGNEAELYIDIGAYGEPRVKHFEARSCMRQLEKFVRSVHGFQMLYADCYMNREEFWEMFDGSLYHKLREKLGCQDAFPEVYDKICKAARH

[11] = target: T2, 3-beta-hydroxysteroid-Delta(8),Delta(7)-isomerase (Mus musculus); experiment: Inhibition of delta 8-7 isomerase in Dhcr7-deficient mouse Neuro2a cells assessed as decrease in cholesterol levels at 1 uM by LC-MS/GC-MS analysis; assay type: cell-based; outline: as §2
[12] = target: T1, Delta(24)-sterol reductase (Mus musculus); experiment: Inhibition of DR24 in Dhcr7-deficient mouse Neuro2a cells assessed as decrease in 7-DHC levels at 1 uM by LC-MS/GC-MS analysis; assay type: cell-based; outline: as §6
[13] = target: T2, 3-beta-hydroxysteroid-Delta(8),Delta(7)-isomerase (Mus musculus); experiment: Inhibition of delta 8-7 isomerase in Dhcr7-deficient mouse Neuro2a cells assessed as decrease in 7-DHC levels at 20 nM after 24 hrs by LC-MS analysis; assay type: cell-based; outline: as §4
[14] = target: T2, 3-beta-hydroxysteroid-Delta(8),Delta(7)-isomerase (Mus musculus); experiment: Inhibition of delta 8-7 isomerase in mouse Neuro2a cells assessed as decrease in 7-DHC levels at 1 uM by LC-MS/GC-MS analysis; assay type: cell-based; outline: as §3
[15] = target: 3-beta-hydroxysteroid-Delta(8),Delta(7)-isomerase (Homo sapiens) (UniProt Q15125); experiment: Inhibition of delta 8-7 isomerase in human SLOS fibroblasts assessed as decrease in 7-DHC levels at 100 nM after 5 days by LC-MS/GC-MS analysis
Outline: (§7)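 SLOS patient skin fibroblasts (passage 8–20; three different lines) grown in 96-well plates in delipidated serum with compound for 5 days. 7-DHC and cholesterol quantified by PTAD-derivatisation UPLC-MS with isotopic standards. Values expressed as percentage of 7-DHC in the same cells grown without compound.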

[16] = target: T3, Delta(24)-sterol reductase (Homo sapiens); experiment: Inhibition of DR24 in human SLOS fibroblasts assessed as decrease in 7-DHC levels at 100 nM after 5 days by LC-MS/GC-MS analysis; outline: as §7
N2a [17] = experiment: Increase in 7-DHC levels in Dhcr7-deficient mouse Neuro2a cells at 200 nM after 24 hrs by LC-MS analysis; assay type: functional, cell-based; outline: as §1
N2a [18] = experiment: Decrease in desmosterol levels in mouse Neuro2a cells by LC-MS analysis; assay type: functional, cell-based; outline: as §3
N2a [19] = experiment: Decrease in lanosterol levels in mouse Neuro2a cells by LC-MS analysis; assay type: functional, cell-based; outline: as §3
N2a [20] = experiment: Increase in 7-DHC levels in mouse Neuro2a cells at 100 nM by LC-MS analysis; assay type: functional
Outline: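 Control Neuro2a cells in 96-well plates, treated at 1, 10 and 100 nM. 7-DHC measured by PTAD derivatization and UPLC-MS against deuterated 7-DHC standard; n > 3.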

CCN(CC)CCOc1ccc(C(=C(Cl)c2ccccc2)c2ccccc2)cc1 [CLOMIPHENE]
inhibition [1]: Active
inhibition [2]: Active
inhibition [3]: Active
Decrease in 7-DHC levels (active/inactive call) [4]: Active
inhibition [5]: Active
Activity [6]: Non-toxic
inhibition [7]: Active
inhibition [8]: Active
inhibition [9]: Active
Activity (Fibroblast): inactive
inhibition [10]: Active
inhibition [11]: Active
inhibition [12]: Active
inhibition [13]: Active
Activity (decrease in 7-DHC levels) [14]: Active

CN(C)CCOc1ccc(/C(=C(/CCCl)c2ccccc2)c2ccccc2)cc1 [TOREMIFENE]
inhibition [15]: Active
inhibition [2]: Active
inhibition [3]: Active
inhibition [4]: Active
Activity [6]: Toxic
inhibition [9]: Active
inhibition [16]: Active
inhibition [11]: Active
inhibition [12]: Active
Activity (decrease in 7-DHC levels) [14]: Active

O=C1CCc2ccc(OCCCCN3CCN(c4cccc(Cl)c4Cl)CC3)cc2N1 [ARIPIPRAZOLE]
Activity (N2a [17]): Active
Activity (N2a [18]): Active
Activity (N2a [19]): Active
fold change (FC) (N2a [20]): 40
